Source: PubChem BioAssay
Shown are actives, neighbours in structure and some others; about 4.9% of the full set was active somewhere.
NPY Y2 blocker: NPY-Y2 receptor antagonists, primary screen, cell-based | NPY-Y2 expressing cells, antagonist mode | inhibition, % at 2.7 µM | actives 0.99% (n = 140,000) | AID 793, 2007; in the data active = inhibition above about 17%
Target sequence (P49146 whole entry, looked up): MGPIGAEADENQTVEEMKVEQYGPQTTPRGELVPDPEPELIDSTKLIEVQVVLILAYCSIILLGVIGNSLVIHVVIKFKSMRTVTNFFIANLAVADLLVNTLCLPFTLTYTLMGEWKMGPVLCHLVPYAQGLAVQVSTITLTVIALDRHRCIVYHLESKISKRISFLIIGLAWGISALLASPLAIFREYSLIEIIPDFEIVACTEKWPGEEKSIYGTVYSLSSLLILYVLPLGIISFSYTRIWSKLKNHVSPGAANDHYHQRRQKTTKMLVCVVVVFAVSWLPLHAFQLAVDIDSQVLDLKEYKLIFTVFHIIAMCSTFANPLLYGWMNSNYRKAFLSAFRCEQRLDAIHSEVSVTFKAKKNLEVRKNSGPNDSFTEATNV
NPY-Y2 PAM-ag: NPY-Y2 potentiators or agonists, primary screen, cell-based; actives 0.45% (n = 220,000); activation, % at 3.6 µM; Neuropeptide Y receptor type 2 (Homo sapiens), P49146; cells expressing NPY-Y2, potentiator/agonist read-out; in the data active = activation above about 27%;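 note: cells stimulated with NPY near EC25 plus isoproterenol at EC100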
NPY Y1 blocker: NPY-Y1 receptor antagonists, primary screen, cell-based; HEK293-CNG Y1 cells, membrane potential fluorescence; NPY at EC95, then isoproterenol; inhibition, % at 3.6 µM; actives 1% (n = 200,000);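 active = inhibition above the campaign mean inhibition of all tested compounds plus 3 SD, cut at about 20% in these data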
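material = HEK293 cells with Y1 receptor plus CNG channel | also added = NPY 25 nM then isoproterenol 1 µM plus Ro 20-1724 25 µM | schedule = dye 3 h, compound 60 min room temperature, stimulation 45 min | measured by = membrane potential fluorescence | benchmarks = high control isoproterenol alone, low control NPY with isoproterenol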
WT yeast gro inh: growth inhibition of WT strain, primary screen, mitochondrial fusion inhibitor project, WT and mutant strains, chemical genetic | inhibition, % at 10 µM | actives 2.1% (n = 190,000) | mitochondrial fusion phenotypic screen; in the data active = inhibition above about 58%; tested in S. cerevisiae
RAM inhibit: inhibitors of the yeast RAM network, primary screen, dse1pr::URA3 reporter, 5-FOA selection. S. cerevisiae dse1pr::URA3 reporter, 5-FOA growth OD615, 2 d; analog-sensitive cbk1-as2 kinase mutant strain. inhibition, % at 50 µM. actives 1.8% (n = 190,000);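 active = inhibition above a set limit, 3 SD over mean compound inhibition, cut at about 8.4% in these data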;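 note: inhibition rescues growth on 5-FOA so higher OD means more RAM inhibition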
NPY1 pot ag: NPY-Y1 receptor potentiators or agonists, primary screen, cell-based | Neuropeptide Y receptor type 1 (Homo sapiens), P25929 | NPY-Y1 expressing cells, potentiator/agonist activation | activation, % at 3.6 µM | actives 0.37% (n = 220,000); in the data active = activation above about 33%, passing the limit was not always enough;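 note: cells stimulated with NPY at EC10 then isoproterenol at EC100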
Of the large screens only hits and unclear results are named; the others gave an inactive call.

N#Cc1c(-c2ccccc2)nc(N2CCOCC2)[nH]c1=O	none
Cc1ccc(C2=NN(S(=O)(=O)c3ccccc3)C(c3ccccc3O)C2)cc1 (configuration not stated)	WT yeast gro inh 84 (no result: NPY Y2 blocker)
Cc1[nH]c2ccccc2c1/C=N/Nc1ccc(F)cc1F	none
CCCc1nc(SCC(=O)N2CCCc3ccccc32)c2c(=O)n(C)c(=O)n(C)c2n1	WT yeast gro inh 73
Cc1cccc(OCc2nnc(SCC(=O)OC3CCCCC3)o2)c1	RAM inhibit 10.2
CN(CC(=O)NC1CCCCCC1)S(=O)(=O)c1ccccc1	none
Cc1cc(OCCCCCn2ccnc2)cc(C)c1Cl	none (no result: NPY Y2 blocker)
CCCc1cc(NCc2ccccn2)n2c(nc3ccccc32)c1C#N	RAM inhibit 11 (no result: NPY Y2 blocker)
Cc1onc(-c2ccccc2Cl)c1C(=O)NNC(=O)c1nn(C)cc1Cl	none (no result: NPY Y2 blocker)
CCOC(=O)c1cc(C)[nH]c(=S)c1C#N	none
CCOC(=O)C1=C(Cc2ccc(C)cc2)C(=O)c2ccccc2C1=O	RAM inhibit 9.6
COc1ccc(N/C(N)=N/c2nc(CSc3nnc(C)s3)cc(=O)[nH]2)cc1	none (no result: NPY Y2 blocker)
Cc1ccc(/C=C/C2=NN(Cc3ccccc3Cl)C(=O)CC2)cc1	WT yeast gro inh 59.3
O=C(Nc1ccc(Cn2cccn2)cc1)c1ccc(COc2cccc(Br)c2)cc1	RAM inhibit 9.9
COC(=O)c1ccccc1N(C)S(=O)(=O)c1cc2c(cc1C)OCC(=O)N2	none (no result: NPY Y2 blocker)
COc1ccc(C)cc1NC(=S)NC(C)c1ccc(OC)c(OC)c1 (configuration not stated)	WT yeast gro inh 64 (no result: NPY Y2 blocker)
Cc1ccc(OCCCC(=O)NCc2ccco2)c(C)c1	none (no result: NPY Y2 blocker)
Cc1ccc(S(=O)(=O)N(C)CC(O)Cn2c3ccccc3c3ccccc32)cc1 (configuration not stated)	RAM inhibit 8.6
CC1CCN(C(=S)c2cn(Cc3cccc(F)c3)c3ccccc23)CC1	WT yeast gro inh 71
CC(C)(C)NC(=O)CSc1ncnc2c1nnn2Cc1ccccc1Cl	none
COc1cccc(NC(=O)CNC(=O)c2ccc([N+](=O)[O-])cc2)c1	none (no result: NPY Y2 blocker, NPY Y1 blocker, WT yeast gro inh, RAM inhibit)
C/C=C/Cn1c(SCc2ccc(Cl)cc2)nc2c1c(=O)[nH]c(=O)n2C	none
O=C1c2ccccc2C(=O)N1OCc1cccc(Cl)c1	none
CC(C)[C@@H]1CC[C@@H](C)c2c(-c3ccccc3)n[nH]c21	WT yeast gro inh 62
CCc1nc(N2CCC(C)CC2)c2oc3ccccc3c2n1	WT yeast gro inh 73
Cc1ccc(-c2csc3ncnc(N4CCc5ccccc5C4)c23)cc1	WT yeast gro inh 66
COc1ccc(N2CCN(C(=S)NC(=O)c3cccs3)CC2)c([N+](=O)[O-])c1	WT yeast gro inh 61 (no result: NPY Y2 blocker)
CC(C)(C)c1ccc(C(=O)/C(C#N)=C/c2cccs2)cc1	none (no result: NPY Y2 blocker, NPY Y1 blocker, WT yeast gro inh, RAM inhibit)
O=S(=O)(c1ccccc1)c1cnc(-c2ccccc2)nc1N1CCCCC1	WT yeast gro inh 58 (no result: NPY Y2 blocker)
CC(=O)c1ccc(-n2c(CCC(=O)O)ccc2-c2cccs2)cc1	RAM inhibit 9.7
Cc1cc(C)c(O)c(-c2cc(C(=O)Nc3cccnc3)[nH]n2)c1	none (no result: NPY Y2 blocker, NPY Y1 blocker, WT yeast gro inh, RAM inhibit)
O=C1CC(C(=O)Nc2ccccc2)S/C(=N\N=C\c2ccco2)N1 (configuration not stated)	none
C=CCC(C(=O)OC)(C(=O)OC)c1ccc([N+](=O)[O-])cn1	WT yeast gro inh 66
COC(=O)c1cc2c(ccn2-c2ccc(F)cc2)n1CC(=O)OC(C)C	none (no result: NPY Y2 blocker)
CCCS(=O)(=O)c1c(S(=O)(=O)CCC)c2c(N)cccn2c1C(=O)c1ccc(F)cc1	none
CN(Cc1ccccc1)c1nc(CN2CCOCC2)nc2scc(-c3ccccc3)c12	WT yeast gro inh 69
CCN1C(=O)/C(=C/c2nc3ccccc3c(=O)n2-c2ccc(C)cc2)c2ccccc21	none
NC(=O)c1ccc(-n2c(CCC(=O)O)ccc2-c2cccs2)cc1	none (no result: NPY Y2 blocker)
S=C(Nc1ccccc1Cl)N1CCCC(c2ccccc2)=N1	none (no result: NPY Y2 blocker, NPY Y1 blocker, WT yeast gro inh, RAM inhibit)
CCCOC(=O)c1ccc(NC(=O)C(=O)NCC2CCCO2)cc1 (configuration not stated)	none
C=CCNC(=S)Nc1sc2c(c1C(N)=O)CCCC2	none (no result: NPY Y2 blocker, NPY Y1 blocker, WT yeast gro inh, RAM inhibit)
CCNc1nc(NCC)nc(SCCOc2ccc(C)cc2)n1	WT yeast gro inh 87.7
CC1(C)C2CCC1(C)C(NC1=NCCC1)C2 (configuration not stated)	none
CCCCCCOC1(c2ccccc2)OC(=O)c2ccccc21 (configuration not stated)	WT yeast gro inh 63
NC1=C(c2ccc([N+](=O)[O-])cc2)C(=O)CO1	none
O=c1[nH]c(CCC2CCCC2)nc2ccccc12	none
COc1ccccc1NC(=O)CN1CCN(CC(=O)Nc2ccc(OCc3ccccc3)cc2)CC1	WT yeast gro inh 66
O=C(C1CCCCC1)N(Cc1nc2sc3c(c2c(=O)[nH]1)CCCC3)Cc1cccs1	WT yeast gro inh 58.6
COc1ccc(-n2nccc2-c2nn(-c3cccc(OC)c3)c(=O)n(C)c2=O)cc1	none
CC(C)c1nc(N2CCOCC2)c(C#N)c2c1CCCC2	WT yeast gro inh 74
COc1ccc(-c2nc3ccccc3n2Cc2ccc(C)cc2)cc1	none
O=c1cc(N2CCCC2)c2ccccc2o1	none (no result: NPY Y2 blocker)
COC(=O)CNC(c1ccccc1)c1cc(Cl)ccc1NC(=O)c1cccc(Cl)c1 (configuration not stated)	NPY Y2 blocker 28, NPY Y1 blocker 34, WT yeast gro inh 58
O=C(O)CCCNc1cc(N2CCC3(CC2)OCCO3)c2noc3c2c1C(=O)c1ccccc1-3	RAM inhibit 8.7
CCCC[C@@H]1C[C@H]1[C@@H](NC(=O)c1ccco1)c1ccc(Cl)cc1	WT yeast gro inh 73.4
O=C(NC1CCCCC1)C(c1cccs1)N(Cc1cccs1)C(=O)c1cccs1 (configuration not stated)	NPY Y2 blocker 18.4, NPY Y1 blocker 40.6
Cn1cccc1C(=O)NC(=O)COC(=O)c1cc([N+](=O)[O-])ccc1Cl	none (no result: NPY Y2 blocker)
